Data from paper PMC10613959 (Toxicological Sciences, 2023).
Where two headings read alike, the source gives them in different places.

Tests used:
[1] = Blood partitioning assay for Rbp; assay type: in vitro ADME; settings: both, human
Procedure, shortened: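 Fresh pooled mixed-gender human whole blood (lithium heparin) and reference plasma centrifuged from the same blood were each incubated with 5 µM test compound at 37°C, n = 3. Reactions were stopped at 0 and 60 min. Rbp was derived by LC-MS/MS from test compound concentration in control plasma versus whole-blood supernatant. Chlorthalidone 5 µM served as positive control.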

Cross filtration = assay type: in vitro ADME; settings: both, human, pooled human plasma
Procedure, shortened: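 Modified cross-ultrafiltration: 10 µM test compound in pooled mixed-gender human plasma, 60 min at 37°C, n = 3, then ultrafiltered beside blank plasma. Each retentate was mixed into the partner filtrate and the regenerated samples analysed by LC-MS/MS. Warfarin 10 µM was positive control. Stability was checked at 60 min against non-incubated control. Recovery-corrected mean PPB from filtrate; Fup = 100 − PPB.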

[2] = Ex vivo skin penetration study of radiolabeled OMC; assay type: in vitro ADME; settings: human skin; for Dermal delivery (Epidermis + Dermis + Receptor fluid), 14C-OMC / Dermis, distribution of 14C-OMC / Epidermis, distribution of 14C-OMC / Receptor fluid, distribution of 14C-OMC / Skin excess, distribution of 14C-OMC / Total recovery, 14C-OMC / Total strips (1–20), distribution of 14C-OMC: mean
Procedure, shortened: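 Dermatomed skin, 350–450 µm, in flow-through diffusion cells (1 cm2 area), unoccluded, surface at 32°C ± 1°C. Receptor fluid (5% w/w BSA, 0.9% NaCl) flowed at 1.5 ml/h and was collected hourly. Runs ended at 30 min, 1, 2, 4, 8 h (n = 5) or 24 h (n = 12). Up to 20 tape strips; epidermis heat-separated from dermis; compartments counted by scintillation. Dermal delivery = epidermis + dermis + receptor fluid.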

[3] = Metabolic stability in primary human hepatocytes in suspension; assay type: in vitro ADME; settings: human, cryopreserved human hepatocytes in suspension (5 donor pool)
Procedure, shortened: (§1)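 Cryopreserved human hepatocytes (5-donor pool, 0.8 × 10^6 cells/ml) in Williams E medium (25 mM HEPES, 2 mM L-glutamine) were incubated with test compound at 0.1, 1 and 10 µM, 37°C, n = 3. Sampled at 0, 15, 60, 90, 180 and 240 min; solvent ≤0.5% DMSO or 1% ACN. Heat-inactivated hepatocytes were the negative control. Parent loss was measured by LC-MS. CLint = −k·V (k, slope of log concentration vs time; V, incubation volume/cell number).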

human hepatocytes = assay: as above; assay type: in vitro ADME; settings: human suspension hepatocytes; compared with Naloxone
Procedure, shortened: as §1

[4] = Skin absorption parameters; parameters: species or system human; settings: Fitted; for Vehicle/water partition coefficient: vehicle/formulation specific
Procedure, shortened: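 A skin model in GastroPlus TCAT started from in silico predicted values for the vehicle, stratum corneum, epidermis and dermis. Its diffusivities and partition coefficients were fitted to skin penetration data: receptor-fluid time course where available, plus skin wash and layer distribution. Parameters were adjusted to minimise model–data difference and then used in the human dermal model. Vehicle/water partitioning is formulation-specific.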

[5] = Scaling of in vitro CLint to in vivo CLint and CLliver; parameters: species or system human; settings: scaled from the mean in vitro CLint
Procedure, shortened: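 Mean in vitro hepatocyte CLint was scaled to in vivo CLint (l/h) using a scaling factor: million cells per gram of liver × grams of liver weight. In vivo CLint was then converted to hepatic clearance with two variations of the well-stirred liver model.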

[6] = PBK population simulation of plasma concentrations; parameters: species or system human
Procedure, shortened: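 GastroPlus population simulations reproduced the clinical designs. Lotion or non-aerosol spray, 2 mg/cm2 over 75% body surface, once at 0 h on day 1 and 4 times daily at 2-h intervals on days 2–4 (mixed multiple-dose profile). Alternatively, a 4% formulation over 90% body surface, about 22 mg/kg bw, in 3 male and 3 female subjects. Simulated-mean/observed-mean ratios for Cmax and AUC0−t; 10th–90th percentiles generated.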

[7] = human plasma, topical sunscreen, ref Matta et al., 2020, cited from earlier work
[8] = human skin, cited from earlier work
[9] = ref Shand, 1976; cited from earlier work
[10] = target dose 300 µg/cm^2, ref SCCS, 2021

For CCCCC(CC)COC(=O)C=Cc1ccc(OC)cc1 (stereo not shown) [OMC, octyl methoxycinnamate], the blood plasma ratio at 60 min, 5 µM [1] was 0.73, the fraction unbound at 60 min, 10 µM (Cross filtration) was 0.0004 and the “dermal delivered fraction of the applied dose” value ([2]; all the conditions (30 min to 24 h), target dose 200 µg/cm^2) was “less than 0.5%”. The “Dermal delivery (Epidermis + Dermis + Receptor fluid), 14C-OMC” value (shortened to “Dermal delivery … 14C-OMC”) ([2]; terminated at 30 min) was 0.10%, the “Dermis, distribution of 14C-OMC” value ([2]; terminated at 30 min) was 0.004% and the “Epidermis, distribution of 14C-OMC” value ([2]; terminated at 30 min) was 0.07%. For the same molecule, the “Receptor fluid, distribution of 14C-OMC” value ([2]; terminated at 30 min) was 0.02%, the “Skin excess, distribution of 14C-OMC” value ([2]; terminated at 30 min) was 91.04% and the “Total recovery, 14C-OMC” value ([2]; terminated at 30 min) was 91.65%. The “Total strips (1–20), distribution of 14C-OMC” value (shortened to “Total strips … of 14C-OMC”) ([2]; terminated at 30 min) was 0.51%, the “Dermal delivery … 14C-OMC” value ([2]; terminated at 1 h) was 0.06% and the “Dermis, distribution of 14C-OMC” value ([2]; terminated at 1 h) was 0.01%. For the same molecule, the “Epidermis, distribution of 14C-OMC” value ([2]; terminated at 1 h) was 0.04%, the “Receptor fluid, distribution of 14C-OMC” value ([2]; terminated at 1 h) was 0.003% and the “Skin excess, distribution of 14C-OMC” value ([2]; terminated at 1 h) was 112.02%. The “Total recovery, 14C-OMC” value ([2]; terminated at 1 h) was 112.38%, the “Total strips … of 14C-OMC” value ([2]; terminated at 1 h) was 0.30% and the “Dermal delivery … 14C-OMC” value ([2]; terminated at 2 h) was 0.11%. The “Dermis, distribution of 14C-OMC” value ([2]; terminated at 2 h) was 0.005%, the “Epidermis, distribution of 14C-OMC” value ([2]; terminated at 2 h) was 0.06% and the “Receptor fluid, distribution of 14C-OMC” value ([2]; terminated at 2 h) was 0.04%. For the same molecule, the “Skin excess, distribution of 14C-OMC” value ([2]; terminated at 2 h) was 89.22%, the “Total recovery, 14C-OMC” value ([2]; terminated at 2 h) was 90.06% and the “Total strips … of 14C-OMC” value ([2]; terminated at 2 h) was 0.73%. The “Dermal delivery … 14C-OMC” value ([2]; terminated at 4 h) was 0.12%, the “Dermis, distribution of 14C-OMC” value ([2]; terminated at 4 h) was 0.01% and the “Epidermis, distribution of 14C-OMC” value ([2]; terminated at 4 h) was 0.05%. The “Receptor fluid, distribution of 14C-OMC” value ([2]; terminated at 4 h) was 0.06%, the “Skin excess, distribution of 14C-OMC” value ([2]; terminated at 4 h) was 100.26% and the “Total recovery, 14C-OMC” value ([2]; terminated at 4 h) was 100.75%. For the same molecule, the “Total strips … of 14C-OMC” value ([2]; terminated at 4 h) was 0.37%, the “Dermal delivery … 14C-OMC” value ([2]; terminated at 8 h) was 0.20% and the “Dermis, distribution of 14C-OMC” value ([2]; terminated at 8 h) was 0.01%. For the same molecule, the “Epidermis, distribution of 14C-OMC” value ([2]; terminated at 8 h) was 0.10%, the “Receptor fluid, distribution of 14C-OMC” value ([2]; terminated at 8 h) was 0.09% and the “Skin excess, distribution of 14C-OMC” value ([2]; terminated at 8 h) was 113.76%. The “Total recovery, 14C-OMC” value ([2]; terminated at 8 h) was 114.46%, the “Total strips … of 14C-OMC” value ([2]; terminated at 8 h) was 0.50% and the “Dermal delivery … 14C-OMC” value ([2]; terminated at 24 h) was 0.28%. The “Dermis, distribution of 14C-OMC” value ([2]; terminated at 24 h) was 0.02%, the “Epidermis, distribution of 14C-OMC” value ([2]; terminated at 24 h) was 0.21% and the “Receptor fluid, distribution of 14C-OMC” value ([2]; terminated at 24 h) was 0.06%. The “Skin excess, distribution of 14C-OMC” value ([2]; terminated at 24 h) was 100.26%, the “Total recovery, 14C-OMC” value ([2]; terminated at 24 h) was 100.96% and the “Total strips … of 14C-OMC” value ([2]; terminated at 24 h) was 0.41%. The hepatocyte CLint [3] was 43.3 µL/min/1e6 cells, the hepatocyte CLint at 10 µM [3] was 43.3 µL/min/1e6 cells and the “depletion in suspension hepatocytes” value (human hepatocytes) was “medium to fast depletion”. The Dermis diffusivity [4] was 1.0E−07 cm^2/s, the Dermis/water partition coefficient [4] was 7.0E−01 and the Epidermis diffusivity [4] was 3.0E−08 cm^2/s. For the same molecule, the Epidermis/water partition coefficient [4] was 2.0E+01, the Stratum corneum diffusivity [4] was 2.0E−10 cm^2/s and the “Stratum corneum/water partition coefficient” value [4] was 4.5E+02. The Vehicle diffusivity [4] was 7.0E−12 cm^2/s, the Vehicle/water partition coefficient [4] was 1.5E+05 and the “In vivo CLint scaled” value [5] was 312.0 l/h/kg liver. For the same molecule, the “AUC0 − t Fold Difference (Simulated Mean/Observed Mean)” value ([6]; Day 1) was 1.5, the “Cmax Fold Difference (Simulated Mean/Observed Mean)” value ([6]; Day 1) was 1.5 and the “AUC0 − t Fold Difference (Simulated Mean/Observed Mean)” value ([6]; Day 4) was 2.7. The “Cmax Fold Difference (Simulated Mean/Observed Mean)” value ([6]; Day 4) was 1.3, the “Observed AUC0 − t, Geometric mean” value ([7]; Day 1) was 21.6 ng·h/mL and the “Observed AUC0 − t, Range” value ([7]; Day 1) was 2.7 to 57.7 ng·h/mL. The “Observed Cmax, Range” value ([7]; Day 1) was 0.6 to 5 ng/mL, the “Observed AUC0 − t, Geometric mean” value ([7]; Day 4) was 103.4 ng·h/mL and the “Observed AUC0 − t, Range” value ([7]; Day 4) was 45.1 to 213.5 ng·h/mL. The “Observed Cmax, Range” value ([7]; Day 4) was 2.6 to 30.6 ng/mL.
With CCCCC(CC)COC(=O)C(C#N)=C(c1ccccc1)c1ccccc1 (stereo not shown) [Octocrylene, octocrylene] the blood plasma ratio at 60 min, 5 µM [1] was 0.73, the fraction unbound at 60 min, 10 µM (Cross filtration) was 0.0014 and the hepatocyte CLint [3] was 16.9 µL/min/1e6 cells. For the same molecule, the hepatocyte CLint at 0.1 µM [3] was 27.8 µL/min/1e6 cells, the hepatocyte CLint at 1 µM [3] was 15.2 µL/min/1e6 cells and the hepatocyte CLint at 10 µM [3] was 7.6 µL/min/1e6 cells. The “depletion in suspension hepatocytes” value (human hepatocytes) was “medium to fast depletion”, the Dermis diffusivity [4] was 6.0E−08 cm^2/s and the Dermis/water partition coefficient [4] was 7.0E−01. For the same molecule, the Epidermis diffusivity [4] was 2.0E−08 cm^2/s, the Epidermis/water partition coefficient [4] was 6.0E+02 and the Stratum corneum diffusivity [4] was 2.0E−11 cm^2/s. The “Stratum corneum/water partition coefficient” value [4] was 2.0E+03, the Vehicle diffusivity [4] was 6.2E−09 cm^2/s and the Vehicle/water partition coefficient [4] was 4.0E+05. For the same molecule, the “In vivo CLint scaled” value [5] was 121.7 l/h/kg liver, the “AUC0 − t Fold Difference (Simulated Mean/Observed Mean)” value ([6]; Day 1) was 1.4 and the “Cmax Fold Difference (Simulated Mean/Observed Mean)” value ([6]; Day 1) was 1.2. For the same molecule, the “AUC0 − t Fold Difference (Simulated Mean/Observed Mean)” value ([6]; Day 4) was 1.4, the “Cmax Fold Difference (Simulated Mean/Observed Mean)” value ([6]; Day 4) was 0.6 and the “Dermal delivery (Epidermis + dermis + receptor fluid), 14C-octocrylene” value ([8]; 24 h, mean, ref SCCS (2021)) was 0.15%. For the same molecule, the “Dermis, distribution of 14C-octocrylene” value ([8]; 24 h, mean, ref SCCS (2021)) was 0.012%, the “Epidermis, distribution of 14C-octocrylene” value ([8]; 24 h, mean, ref SCCS (2021)) was 0.14% and the “Receptor fluid, distribution of 14C-octocrylene” value ([8]; 24 h, mean, ref SCCS (2021)) was 0.0001%. The “Skin excess, distribution of 14C-octocrylene” value ([8]; 24 h, mean, ref SCCS (2021)) was 97.96%, the “Total recovery, 14C-octocrylene” value ([8]; 24 h, mean, ref SCCS (2021)) was 98.8% and the “Total strips (1–20), distribution of 14C-octocrylene” value ([8]; 24 h, mean, ref SCCS (2021)) was 0.69%. For the same molecule, the “absorbed dose into receptor fluid” value [8, 10] was “negligible”, the “dermal delivered fraction of the applied dose” value [8, 10] was “less than 0.4%” and the “Observed AUC0 − t, Geometric mean” value ([7]; Day 1) was 20.0 ng·h/mL. For the same molecule, the “Observed AUC0 − t, Range” value ([7]; Day 1) was 6.4 to 38.1 ng·h/mL, the “Observed Cmax, Range” value ([7]; Day 1) was 0.5 to 3.6 ng/mL and the “Observed AUC0 − t, Geometric mean” value ([7]; Day 4) was 94.7 ng·h/mL. The “Observed AUC0 − t, Range” value ([7]; Day 4) was 41.4 to 210.0 ng·h/mL and the “Observed Cmax, Range” value ([7]; Day 4) was 2.6 to 38.7 ng/mL.
For CC(C)NCC(O)COc1cccc2ccccc12 (stereo not shown) [propranolol], the bound to plasma [9] is listed as 90%–95.
